{"data": "Published values gathered from unrelated publications", "target": "Megakaryocyte-associated tyrosine-protein kinase (MATK, Homo sapiens, UniProt P42679)", "Sequence (P42679 1-507, as in one of the studies)": "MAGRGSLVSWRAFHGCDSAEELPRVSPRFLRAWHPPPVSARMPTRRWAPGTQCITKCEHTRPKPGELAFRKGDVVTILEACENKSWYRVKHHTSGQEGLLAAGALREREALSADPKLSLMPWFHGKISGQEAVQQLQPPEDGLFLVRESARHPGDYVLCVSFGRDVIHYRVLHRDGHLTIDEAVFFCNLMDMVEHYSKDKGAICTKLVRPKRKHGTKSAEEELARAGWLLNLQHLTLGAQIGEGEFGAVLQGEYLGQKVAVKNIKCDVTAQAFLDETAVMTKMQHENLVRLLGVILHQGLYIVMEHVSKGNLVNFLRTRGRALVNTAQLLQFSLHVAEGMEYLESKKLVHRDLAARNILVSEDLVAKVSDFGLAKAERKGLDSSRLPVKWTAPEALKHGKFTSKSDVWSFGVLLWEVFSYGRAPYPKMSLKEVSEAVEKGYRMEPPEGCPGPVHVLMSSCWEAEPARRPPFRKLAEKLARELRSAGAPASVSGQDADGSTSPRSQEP"}
{"SMILES": "CN(C)c1ncc(F)c(-c2cnn3ncccc23)n1", "assay": "binding", "setting": "1 µM", "remaining binding": "79%"}
{"SMILES": "Cc1cc(NC(=O)c2cccc(S(F)(F)(F)(F)F)c2)cc(-n2ccn3nc(-c4cccnc4)cc23)c1", "assay": "cell-free assay, competition with immobilised ligand", "setting": "1 µM", "remaining binding": "100%"}
{"SMILES": "Cc1cnc(Nc2ccc(C(=O)N3CCC(N4CCCC4)CC3)cc2)nc1-c1cc2ccccc2s1", "assay": "binding, competition with immobilised ligand", "setting": "1 µM", "remaining binding": "30%"}
{"SMILES": "CN(C)c1nccc(-c2cnn3ncccc23)n1", "assay": "binding", "setting": "1 µM", "remaining binding": "100%"}
{"SMILES": "CNCc1ccccc1-c1csc([C@@H](C)Nc2nc(C)nc3cc(OC)c(OC)cc23)c1", "assay": "cell-free assay, competition with immobilised ligand", "setting": "1 µM", "remaining binding": "57%"}
{"SMILES": "N[C@H]1CCN(c2nccc(-c3cnn4ncccc34)n2)C1", "assay": "binding", "setting": "1 µM", "remaining binding": "100%"}
{"SMILES": "O=C(N[C@H]1CCCCC/C=C\\C2C[C@@]2(C(=O)O)NC(=O)[C@@H]2C[C@@H](Oc3ccncc3)CN2C1=O)OC1CCCC1 (some centres unmarked)", "assay": "binding, competition with immobilised ligand", "setting": "1 µM", "remaining binding": "41%"}
{"SMILES": "CCN1CCN(Cc2ccc(C(=O)Nc3ccc(C)c(Oc4ccc5c(c4)CC(=O)N5)c3)cc2C(F)(F)F)CC1", "assay": "binding, competition with immobilised ligand", "setting": "1 µM", "remaining binding": "100%"}
{"SMILES": "F[C@@H]1CCN(c2nccc(-c3cnn4ncccc34)n2)C1", "assay": "binding", "setting": "1 µM", "remaining binding": "80%"}
{"SMILES": "Nc1ncc2c(n1)-c1c([nH]c3ccc(C#CC4CC4)cc13)CCCC2", "assay": "binding, competition with immobilised ligand", "setting": "1 µM", "remaining binding": "100%"}
{"SMILES": "c1cncc(-c2cccc(Nc3nccc(NC4CCCCC4)n3)c2)c1", "assay": "binding, competition with immobilised ligand", "setting": "10 µM", "remaining binding": "71%"}
{"SMILES": "CN(c1nccc(-c2cnn3ncccc23)n1)C1CC1", "assay": "binding", "setting": "1 µM", "remaining binding": "100%"}
{"SMILES": "FC(F)(F)c1ccc2c(c1)nc(-c1cccnc1)n2C1CC1", "assay": "cell-free assay, competition with immobilised ligand", "setting": "1 µM", "remaining binding": "100%"}
{"SMILES": "O=C(c1ccc(Nc2ncc(Cl)c(-c3cc4ccccc4s3)n2)cc1)N1CCC(N2CCCC2)CC1", "assay": "binding, competition with immobilised ligand", "setting": "1 µM", "remaining binding": "47%"}
{"SMILES": "O=C(Nc1c[nH]nc1C(=O)NC1CCNCC1)c1cc(F)cc(F)c1", "assay": "binding, competition with immobilised ligand", "setting": "1 µM", "remaining binding": "84%"}
{"SMILES": "O=C(c1ccc(Nc2nccc(-c3cc4ccccc4s3)n2)cc1)N1CCC(N2CCCC2)CC1", "assay": "binding, competition with immobilised ligand", "setting": "1 µM", "remaining binding": "67%"}
{"SMILES": "C[C@@H](c1cccc(C#N)c1)n1cc(Cl)cc(C(N)=O)c1=N", "assay": "cell-free assay, competition with immobilised ligand", "setting": "1 µM", "remaining binding": "100%"}
{"SMILES": "COc1ccnn2ncc(-c3ccnc(N(C)C)n3)c12", "assay": "binding", "setting": "1 µM", "remaining binding": "100%"}
{"SMILES": "CNC(=O)[C@@H]1CC[C@@H](n2c(-c3ccc4cnccc4c3)nc3ccc(C(=O)NCc4cccc(C(N)=O)c4)cc32)C1", "assay": "binding, competition with immobilised ligand", "setting": "1 µM", "remaining binding": "100%"}
{"SMILES": "O=C(Nc1cnc(Oc2ccc(F)cc2)nc1)N1CCc2ncccc2[C@@H]1c1ccc(F)cc1", "assay": "cell-free assay, competition with immobilised ligand", "setting": "1 µM", "remaining binding": "80%"}
